Active and inactive are the calls of the source. No cut-off for these calls is given here.
Legend:
[1] = target: T1, Peroxisome proliferator-activated receptor alpha (Homo sapiens) (UniProt Q07869); assay: Agonist activity at human PPARalpha ligand binding domain expressed in COS-1 cells co-transfected with Gal4 at 10 uM by luciferase reporter gene assay relative to control; type: cell-based
T1 sequence (whole entry): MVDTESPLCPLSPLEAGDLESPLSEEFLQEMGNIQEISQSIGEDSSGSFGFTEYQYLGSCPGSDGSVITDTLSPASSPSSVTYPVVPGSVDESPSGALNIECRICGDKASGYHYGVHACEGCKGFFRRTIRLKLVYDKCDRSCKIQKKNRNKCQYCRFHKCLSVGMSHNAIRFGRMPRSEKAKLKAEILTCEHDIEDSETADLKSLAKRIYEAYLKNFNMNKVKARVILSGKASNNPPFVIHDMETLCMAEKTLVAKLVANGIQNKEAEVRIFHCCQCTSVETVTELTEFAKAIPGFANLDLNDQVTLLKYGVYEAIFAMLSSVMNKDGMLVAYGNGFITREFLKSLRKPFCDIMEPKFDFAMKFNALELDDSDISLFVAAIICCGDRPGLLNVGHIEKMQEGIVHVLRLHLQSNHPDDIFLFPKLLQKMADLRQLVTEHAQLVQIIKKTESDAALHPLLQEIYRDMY
In short: (§1)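 COS-1 cells were seeded at 5 × 10⁴ cells/well and grown about 24 h at 37 °C under 5% CO₂ in DMEM with 10% charcoal-treated FCS. They were lipofected with a GAL4–PPAR ligand-binding-domain fusion plasmid plus a GAL4-responsive luciferase reporter. Medium was replaced at 4 h with medium containing compound; no-drug controls received 0.1% DMSO final. Cells were lysed after 24 h and luciferase was read. Results are reported as fold induction and EC50.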

[2] = target: T1, Peroxisome proliferator-activated receptor alpha (Homo sapiens); assay: Agonist activity at human PPARalpha ligand binding domain expressed in COS-1 cells co-transfected with Gal4 by luciferase reporter gene assay relative to fenofibric acid; type: cell-based
[3] = target: T2, Peroxisome proliferator-activated receptor gamma (Homo sapiens) (UniProt P37231); assay: Agonist activity at human PPARgamma ligand binding domain expressed in COS-1 cells co-transfected with Gal4 by luciferase reporter gene assay relative to pioglitazone; type: cell-based
T2 sequence (whole entry): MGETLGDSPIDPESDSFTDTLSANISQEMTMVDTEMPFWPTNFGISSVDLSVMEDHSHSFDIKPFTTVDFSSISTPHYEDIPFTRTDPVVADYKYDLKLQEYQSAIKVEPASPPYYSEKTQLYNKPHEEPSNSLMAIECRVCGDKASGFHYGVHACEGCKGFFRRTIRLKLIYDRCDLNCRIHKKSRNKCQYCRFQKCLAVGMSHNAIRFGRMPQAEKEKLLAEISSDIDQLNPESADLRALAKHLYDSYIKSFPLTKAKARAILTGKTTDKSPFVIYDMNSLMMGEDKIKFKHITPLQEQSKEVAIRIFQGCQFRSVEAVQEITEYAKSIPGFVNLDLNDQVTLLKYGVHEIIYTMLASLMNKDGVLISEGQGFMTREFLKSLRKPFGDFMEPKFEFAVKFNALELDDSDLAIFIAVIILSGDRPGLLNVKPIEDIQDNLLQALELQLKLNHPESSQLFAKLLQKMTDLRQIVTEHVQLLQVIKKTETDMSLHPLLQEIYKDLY

Homo sapiens = species: Homo sapiens; assay: Selectivity ratio, ratio of EC50 for human PPARalpha ligand binding domain to EC50 for human PPARgamma ligand binding domain
[4] = target: T3, Peroxisome proliferator-activated receptor alpha (Mus musculus) (UniProt P23204); assay: Agonist activity at mouse PPARalpha ligand binding domain expressed in COS-1 cells co-transfected with Gal4 by luciferase reporter gene assay relative to fenofibric acid; type: cell-based
T3 sequence (whole entry): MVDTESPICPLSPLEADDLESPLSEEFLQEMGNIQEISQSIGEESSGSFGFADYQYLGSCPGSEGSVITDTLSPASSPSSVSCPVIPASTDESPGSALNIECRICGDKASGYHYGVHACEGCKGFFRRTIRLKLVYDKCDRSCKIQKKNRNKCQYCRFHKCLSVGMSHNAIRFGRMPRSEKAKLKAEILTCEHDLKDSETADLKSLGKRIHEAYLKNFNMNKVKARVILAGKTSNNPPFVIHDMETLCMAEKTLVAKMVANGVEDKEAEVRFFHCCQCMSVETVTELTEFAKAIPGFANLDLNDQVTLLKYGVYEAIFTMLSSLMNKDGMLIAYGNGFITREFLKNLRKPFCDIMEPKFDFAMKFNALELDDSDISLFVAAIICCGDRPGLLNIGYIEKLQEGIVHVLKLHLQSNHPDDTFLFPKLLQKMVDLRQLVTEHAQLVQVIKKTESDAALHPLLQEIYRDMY

Mus musculus [5] = assay: Antidiabetic activity in db/db mouse assessed as reduction of blood glucose level at 141 mg/kg administered with chow diet ad for 14 days; type: functional, organism-based; design: dose 141 mg/kg
In short: (§2)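 […] male db/db mice were randomised into four groups and dosed for 14 days through drug admixed in rodent chow; controls received plain chow. Blood glucose, body weight and food intake were monitored. Values are means of 6 animals/group, compared with vehicle by Dunnett's or Student's test.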

[6] = target: T4, Peroxisome proliferator-activated receptor alpha (Homo sapiens, UniProt Q07869); assay: Agonist activity at human PPARalpha ligand binding domain expressed in COS-1 cells co-transfected with Gal4 by luciferase reporter gene assay; type: cell-based; in short: as §1
T4 sequence (Q07869 whole entry): T1 sequence (whole entry)

[7] = target: T5, Peroxisome proliferator-activated receptor gamma (Homo sapiens, UniProt P37231); assay: Agonist activity at human PPARgamma ligand binding domain expressed in COS-1 cells co-transfected with Gal4 by luciferase reporter gene assay; type: cell-based
T5 sequence (P37231 whole entry): T2 sequence (whole entry)

[8] = target: T6, Peroxisome proliferator-activated receptor alpha (Mus musculus, UniProt P23204); assay: Agonist activity at mouse PPARalpha ligand binding domain expressed in COS-1 cells co-transfected with Gal4 by luciferase reporter gene assay; type: cell-based; in short: as §1
T6 sequence (P23204 whole entry): T3 sequence (whole entry)

[9] = AUC in rat at 10 mg/kg, po; type: ADME, organism-based; design: dose 10 mg/kg, route oral; conditions: plasma
In short: (§3)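 Single oral dose of the sodium salt given to rats. Plasma profile used to derive AUC, Cmax, Tmax and bioavailability.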

[10] = AUC in rat at 1 mg/kg, iv; type: ADME, organism-based; design: dose 1 mg/kg, route intravenous; conditions: plasma
In short: (§4)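 Single intravenous dose of the sodium salt given to rats. Plasma concentrations followed to derive AUC, half-life, plasma clearance and steady-state distribution volume.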

[11] = Cmax in rat at 10 mg/kg, po; type: ADME, organism-based; design: dose 10 mg/kg, route oral; conditions: in vivo; in short: as §3
[12] = Tmax in rat at 10 mg/kg, po; type: ADME, organism-based; design: dose 10 mg/kg, route oral; conditions: in vivo; in short: as §3
[13] = Half life in rat at 1 mg/kg, iv; type: ADME, organism-based; design: dose 1 mg/kg, route intravenous; conditions: in vivo; in short: as §4
[14] = Clearance in rat at 1 mg/kg, iv; type: ADME, organism-based; design: dose 1 mg/kg, route intravenous; conditions: in vivo; in short: as §4
[15] = Volume of distribution at steady state in rat at 1 mg/kg, iv; type: ADME, organism-based; design: dose 1 mg/kg, route intravenous; conditions: in vivo, read-out: Vdss; in short: as §4
[16] = Oral bioavailability in rat at 10 mg/kg; type: ADME, organism-based; conditions: in vivo; in short: as §3
Mus musculus [17] = assay: Toxicity in db/db mouse assessed as increase of body weight at 15 mg/kg administered with chow diet ad for 14 days; type: organism-based; design: dose 15 mg/kg; conditions: in vivo, po, 336 h; in short: as §2
Mus musculus [18] = assay: Toxicity in db/db mouse assessed as increase of body weight at 141 mg/kg administered with chow diet ad for 14 days; type: organism-based; design: dose 141 mg/kg; conditions: in vivo, po, 336 h; in short: as §2
Mus musculus [19] = assay: Toxicity in db/db mouse assessed as effect on food intake at 15 mg/kg administered with chow diet ad for 14 days; type: organism-based; design: dose 15 mg/kg; conditions: in vivo, po, 336 h; in short: as §2
Mus musculus [20] = assay: Toxicity in db/db mouse assessed as effect on food intake at 141 mg/kg administered with chow diet ad for 14 days; type: organism-based; design: dose 141 mg/kg; conditions: in vivo, po, 336 h; in short: as §2
Mus musculus [21] = assay: Antidiabetic activity in db/db mouse assessed as reduction of blood glucose level at 41 mg/kg administered with chow diet ad for 14 days; type: functional, organism-based; design: dose 41 mg/kg; in short: as §2
Mus musculus [22] = assay: Toxicity in db/db mouse assessed as increase of body weight at 41 mg/kg administered with chow diet ad for 14 days; type: organism-based; design: dose 41 mg/kg; conditions: in vivo, po, 336 h; in short: as §2
Mus musculus [23] = assay: Toxicity in db/db mouse assessed as effect on food intake at 41 mg/kg administered with chow diet ad for 14 days; type: organism-based; design: dose 41 mg/kg; conditions: in vivo, po, 336 h; in short: as §2

Cc1ccc(C(=O)c2cccn2C/C=C/c2cccc(OCC(=O)O)c2)cc1 [listing 1 of 2 here]
fold change (FC) [1]: 5.2 | Emax [2]: 37% | Emax [3]: 17% | Ratio EC50 (Homo sapiens): 1.5 | Emax [4]: 25% | Activity (Mus musculus [5]): Active

COc1cccc(C(=O)c2cccn2C/C=C/c2cccc(OCC(=O)O)c2)c1
fold change (FC) [1]: 1.4

COc1ccc(C(=O)c2cccn2C/C=C/c2ccccc2OCC(=O)O)cc1
fold change (FC) [1]: 0.8

Cc1ccccc1C(=O)c1cccn1C/C=C/c1cccc(OCC(=O)O)c1
fold change (FC) [1]: 1.1

COc1ccc(C(=O)c2cc(C)cn2C/C=C/c2ccc(Cl)cc2C(=O)NS(C)(=O)=O)cc1
fold change (FC) [1]: 0.9 | EC50 [6]: > 90 µM | EC50 [7]: 12 µM | Emax [3]: 19% | Ratio EC50 (Homo sapiens): > 7.5

COc1ccc(C(=O)c2cccn2C/C=C/c2ccc(CC(=O)O)cc2)cc1
fold change (FC) [1]: 0.8

COc1ccc(C(=O)c2cccn2C/C=C/c2cccc(CC(=O)O)c2)cc1
fold change (FC) [1]: 1.6 | EC50 [6]: 21 µM | Emax [2]: 43% | EC50 [7]: 2 µM | Emax [3]: 37% | Ratio EC50 (Homo sapiens): 11

Cc1cccc(C(=O)c2cccn2C/C=C/c2cccc(OCC(=O)O)c2)c1
fold change (FC) [1]: 1.9

CC(C)(Oc1ccc(C(=O)c2ccc(Cl)cc2)cc1)C(=O)O [FENOFIBRIC ACID]
fold change (FC) [1]: 5.6 | EC50 [6]: 12 µM

COc1ccc(C(=O)c2cccn2C/C=C/c2ccc(OCC(=O)O)cc2)cc1
fold change (FC) [1]: 3.5

Cc1ccc(C(=O)c2cccn2C/C=C/c2cccc(OCC(=O)O)c2)cc1 [listing 2 of 2 here]
EC50 [6]: 1.8 µM | EC50 [7]: 1.2 µM | EC50 [8]: 4.9 µM

COc1ccccc1C(=O)c1cccn1C/C=C/c1cccc(OCC(=O)O)c1
fold change (FC) [1]: 0.9

Cc1ccc(C(=O)c2cccn2C/C=C/c2cccc(OCC(=O)[O-])c2)cc1.[Na+]
AUC [9]: 59000 ng·h/mL | AUC [10]: 14000 ng·h/mL | Cmax [11]: 4300 ng/mL | Tmax [12]: 4 h | half-life [13]: 3.2 h | clearance [14]: 1.2 mL/min/kg | Vd [15]: 0.3 L/kg | bioavailability [16]: 42% | Activity (Mus musculus [17]): Non-toxic | Activity (Mus musculus [18]): Non-toxic | Activity (Mus musculus [19]): Non-toxic | Activity (Mus musculus [20]): Non-toxic

COc1ccc(C(=O)c2cccn2C/C=C/c2cccc(OCC(=O)O)c2)cc1
fold change (FC) [1]: 5.8 | EC50 [6]: 3.7 µM | Emax [2]: 42% | EC50 [7]: 1.9 µM | Emax [3]: 16% | Ratio EC50 (Homo sapiens): 1.9

COc1ccc(C(=O)c2cccn2C/C=C/c2ccccc2CC(=O)O)cc1
fold change (FC) [1]: 1

CCc1ccc(CCOc2ccc(CC3SC(=O)NC3=O)cc2)nc1 (stereo unspecified) [PIOGLITAZONE]
Activity (Mus musculus [21]): Active | Activity (Mus musculus [22]): Toxic | Activity (Mus musculus [23]): Toxic

From ChEMBL document CHEMBL1641576, “Development of a new class of benzoylpyrrole-based PPARα/γ activators” (Bioorg Med Chem Lett, 2011)
